Published values gathered from unrelated publications.
SQLE: Squalene monooxygenase (SQLE, Homo sapiens, UniProt Q14534)
ADRA1A: Alpha-1A adrenergic receptor (ADRA1A, Homo sapiens, UniProt P35348)
Tspo: Translocator protein (Tspo, Rattus norvegicus, UniProt P16257)

Structure (SMILES) | target | observed | action | technique | cell line | pH | Ki
CCN(CC)C(C)CN1c2ccccc2Sc2ccccc21 (stereo not shown) | SQLE | enzyme activity | inhibitor |  |  |  | 0.65 µM
COc1cc(O)c2c(c1)oc(=O)c1c3cc(O)c(O)cc3oc21 | Alpha-glucosidase MAL12 (MAL12, Saccharomyces cerevisiae S288c, UniProt P53341) | enzyme activity | inhibitor |  |  |  | 30 µM
Cc1cc(Oc2ncccc2CN2CCN(c3ccccc3[N+](=O)[O-])CC2)ccc1-c1c(C)c(=O)[nH]c(=O)n1C | ADRA1A | ligand displacement |  | radioligand |  |  | 1.98 µM
O=C[C@H](O)[C@@H](O)[C@H](O)[C@H](O)COP(=O)(O)O | Hexokinase HKDC1 (Homo sapiens, UniProt Q2TB90) | enzyme activity | inhibitor |  |  | pH 8 | 3400 µM
COc1cc2c3c(c1OC)-c1c(OC)ccc(-c4ccc(C#N)cc4)c1CC3N(C)CC2 (stereo not shown) | ADRA1A | cell-free assay |  | radioligand |  |  | 0.322 µM
Cc1cc(Oc2ncccc2CN2CCN(c3cccc(Cl)c3Cl)CC2)ccc1-c1c(C)c(=O)[nH]c(=O)n1C | ADRA1A | ligand displacement |  | radioligand |  |  | 1.93 µM
CCOC(=O)[C@@]12C[C@@H]1[C@@H](n1cnc3c(NCc4cccc(Cl)c4)nc(C#Cc4ccc(Cl)s4)nc31)[C@H](O)[C@@H]2O | Tspo | cell-free assay |  | radioligand |  |  | 0.51 µM
C=CC(=O)N1C[C@H](Nc2ncnc3[nH]ccc23)CC[C@@H]1C | Solute carrier family 22 member 6 (SLC22A6, Homo sapiens, UniProt Q4U2R8) | transporter uptake | inhibitor |  | HEK293 | pH 7.4 | 156 µM
COc1cc(C2Oc3cc([C@H]4Oc5cc(O)cc(O)c5C(=O)[C@@H]4O)ccc3OC2CO)ccc1O (stereo partly shown) | SQLE | enzyme activity | inhibitor |  |  |  | 1.42 µM
COc1ccc(Cl)cc1N1CCN(Cc2cccnc2Oc2ccc(-c3c(C)c(=O)[nH]c(=O)n3C)c(C)c2)CC1 | ADRA1A | ligand displacement |  | radioligand |  |  | 0.353 µM
N#Cc1ccc2c(c1)N(CCCN1CCC(O)CC1)c1ccccc1S2 | SQLE | enzyme activity | inhibitor |  |  |  | 0.69 µM
O=c1cc(-c2ccc(O)cc2)oc2cc(O[C@@H]3O[C@H](CO)[C@@H](O)[C@H](O)[C@H]3O)cc(O)c12 | SQLE | enzyme activity | inhibitor |  |  |  | 0.66 µM
Cc1cc(Oc2ncccc2CN2CCN(CCc3ccccc3)CC2)ccc1-c1c(C)c(=O)[nH]c(=O)n1C | ADRA1A | ligand displacement |  | radioligand |  |  | 0.296 µM
COc1cc2c3c(c1OC)-c1c(OC)ccc(N4CCOCC4)c1CC3N(C)CC2 (stereo not shown) | ADRA1A | cell-free assay |  | radioligand |  |  | 0.643 µM
Cc1cc(Oc2ncccc2CN2CCN(c3ccccc3Cl)CC2)ccc1-c1c(C)c(=O)[nH]c(=O)n1C | ADRA1A | ligand displacement |  | radioligand |  |  | 0.93 µM
OC[C@@]12C[C@@H]1[C@@H](n1cnc3c(NC(C4CCC4)C4CCC4)nc(C#Cc4ccc(Cl)s4)nc31)[C@H](O)[C@@H]2O | Tspo | cell-free assay |  | radioligand |  |  | 0.67 µM
